The list is not random: actives were taken first. Their share in the collection is about 1.5%.
H9c2 protect = cardioprotection against H2O2-induced cell death, primary screen, uHTS, H9c2 cells, ATPLite luminescence | H9c2 cardiomyocytes, H2O2 injury protection, 2 h | protection from H2O2 cell death, % at 20 µM | 0.63% of 360,000 active;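 active = compounds giving at least 50% protection of heart cells from peroxide-induced death in the single-dose screen, raw or plate-pattern-corrected value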;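 also: 0% = DMSO wells with peroxide and 100% = DMSO wells without peroxide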
PKA-R1A act = activators of PKA-R1A holoenzyme, primary screen, biochemical, fluorescence polarization, Cy5-IP20, bovine R1A, mouse PKAc; activation, % at 11.4 µM; cAMP-dependent protein kinase type I-alpha regulatory subunit (Bos taurus) + …; 0.083% of 340,000 active; PKA-R1A dissociation; scaled: DMSO 0%, 113 µM cGMP 100%;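 active = percent activation above the mean of all tested compounds plus 3 SD, cut at about 19% in these data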;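 also: higher means more PKAc released from R1A so a rise in polarization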
Tb MetRS inh = T. brucei MetRS inhibitors, primary screen, biochemical, luminescence | methionyl-tRNA synthetase (Trypanosoma brucei brucei) | purified T. brucei MetRS, ATP depletion, Kinase-Glo luminescence | inhibition, % at 11.9 µM | 0.4% of 360,000 active | AID 624268, 2012;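 active = inhibition above a per-plate cutoff of the control wells' mean inhibition plus 3 SD, cut at about 5.5% in these data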;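 also: 0% = DMSO wells median and 100% = median of wells with control inhibitor compound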
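Test system – parasite MetRS enzyme · Reagent – substrates ATP, L-methionine and bulk Escherichia coli tRNA · Doses – 11.9 µM compound single dose, 0.9% DMSO · Times – 15 min enzyme-compound preincubation, 2 h reaction, 10 min detection, 25 °C · Signal – Kinase-Glo luminescence, ATP depletion format · Controls – DMSO-only wells as low control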
Rin1 Abl inh = inhibitors of Rin1-Abl protein binding, primary screen, biochemical, TR-FRET; Tyrosine-protein kinase ABL1 (Homo sapiens) + Ras and Rab interactor 1 (Homo sapiens), …; inhibition, % at 7.35 µM; 0.4% of 360,000 active; AID 588664, 2011; in the data active = inhibition above about 5%, passing the limit was not always enough
PKA-R2B activ = activators of PKA-R2B holoenzyme, primary screen, biochemical, fluorescence polarization, Cy5-IP20, human; cAMP-dependent protein kinase catalytic subunit beta (Homo sapiens) + cAMP-dependent …; PKA-R2B holoenzyme dissociation; R2B truncated from residue 108, S112A mutant; 0% DMSO only, 100% 113 µM cGMP; activation, % at 11.4 µM; 0.079% of 340,000 active;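 active = activation above a cutoff set at the mean over all compounds plus 3 SD, cut at about 18% in these data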;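 also: higher means more holoenzyme dissociation and a rise in polarization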
Target sequence (P31323 whole entry, looked up, other chains not shown, the tested form may be a part): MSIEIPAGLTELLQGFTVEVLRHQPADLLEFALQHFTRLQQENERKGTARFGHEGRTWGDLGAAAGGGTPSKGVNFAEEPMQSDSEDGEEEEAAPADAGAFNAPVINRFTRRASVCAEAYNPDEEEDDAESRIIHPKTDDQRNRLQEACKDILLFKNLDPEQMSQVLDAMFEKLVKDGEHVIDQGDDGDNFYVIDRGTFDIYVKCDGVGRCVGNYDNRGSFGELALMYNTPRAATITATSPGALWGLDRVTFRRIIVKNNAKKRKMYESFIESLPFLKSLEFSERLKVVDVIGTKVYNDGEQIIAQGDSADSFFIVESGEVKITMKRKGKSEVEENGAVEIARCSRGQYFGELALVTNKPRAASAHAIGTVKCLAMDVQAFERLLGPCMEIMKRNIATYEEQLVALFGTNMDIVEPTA
Rin1 Abl conf = Rin1-Abl binding inhibitor retest, confirmation, biochemical, TR-FRET; shares compounds with Rin1 Abl inh; purified proteins; inhibition, % at 7.35 µM; 49% of 1,300 active
GFP quencher = GFP fluorescence inhibitors and quenchers, artefact control for Rin1-Abl interaction inhibitor project, biochemical; shares compounds with Rin1 Abl inh; inhibitors/quenchers counterscreen; inhibition, % at 6.75 µM; 8.5% of 1,300 active; AID 602125, 2011;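 also: ABL1-eGFP fusion protein alone without its partner RIN1-SBP; 0% = protein with vehicle and 100% = wells lacking protein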
GFP quench dose = GFP fluorescence inhibitors and quenchers, dose response, artefact control for Rin1-Abl interaction inhibitor project, biochemical; 230 tested, under 10 active; IC50, µM; GFP fluorescence interference/quenching counterscreen; AID 602182, 2012; shares compounds with Rin1 Abl inh; call rule not given here;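 also: ABL1-eGFP fusion protein alone without its RIN1 binding partner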
Active calls of the source: *; nt = not tested or not shown; ! = not confirmed by another sample. Rule as the data show it, unless noted: active = inhibition above about 6.5%; inactive = the rest.

SMILES | H9c2 protect | PKA-R1A act | Tb MetRS inh | Rin1 Abl inh | PKA-R2B activ | Rin1 Abl conf | GFP quencher | others
C#CCOCCOCCOCCNc1nc(N2CCN(C(=O)CCCCCCCCCCNC(=O)[C@H](CCC(=O)O)n3cc(CCCCCN)nn3)CC2)nc(N2CCN(C(=O)CCCCCCCCCCNC(=O)[C@@H]([C@H](C)O)n3cc(C)nn3)CC2)n1 | -2.9 | -3.0 | 0.4 | 7.1 | -4.4 | nt | nt
NC(=O)c1nsc(C(=O)N(c2ccc3c(c2)OCCO3)C(C(=O)NCC2CCCO2)c2ccc(F)cc2)c1N (stereo unspecified) | 20.3 | -15.0 | -0.4 | 11.1* | -4.1 | 10.9* | -1.3
O=C(c1ccccc1)N1CCN(c2ccc(NCc3ccc4c(c3)OCO4)cc2)CC1 | -7.5 | -3.0 | -0.4 | 12.4* | 15.0 | 12.0* | -0.5
Cc1cccc(C)c1OCC(=O)N1CC2(C)CC1CC(C)(C)C2 (stereo unspecified) | -12.5 | -0.6 | -0.4 | 4.9 | -3.6 | nt | nt
Cc1ccc(NC2CCCN(C(=O)CN3C(=O)c4ccccc4C3=O)C2)cc1C (stereo unspecified) | 6.2 | 7.1 | -0.2 | 9.8* | 4.7 | -0.3 | -0.3
CCOc1ccc(C(C(=O)NCC2CCCO2)N(C(=O)c2snc(C(N)=O)c2N)c2ccccc2F)cc1 (stereo unspecified) | 61.0* | 0.9 | 0.2 | 8.5* | -7.2 | 11.0* | 0.0
CCCCOc1ccc(C(=O)NCC(=O)N2CC(C)CC(C)C2)cc1 (stereo unspecified) | 3.5 | -5.6 | -0.4 | -1.7 | 4.5 | nt | nt
CN(C(=O)c1ccc(NC(=O)Cc2cccc(NC(=O)C3CCN(C(=O)C4CCCC4)CC3)c2)cc1)C1CC1 | -31.6 | -4.0 | 0.1 | 20.2* | -6.3 | 28.0* | 0.1 | GFP quench dose=>67.5
COCCNC(=O)c1cc(-c2ccccn2)nc2ccc(S(=O)(=O)N3CCC(C)CC3)cc12 | 1.9 | -3.6 | 0.1 | 17.0* | 1.4 | -2.0 | -1.1
CCN(CC)c1ccc(C(=O)OCc2cc(=O)oc3cc(O)ccc23)cc1 | 23.7 | 0.1 | -1.3 | 0.4 | -8.3 | nt | nt
Cc1ccc(C(C[N+](=O)[O-])c2c(C)[nH]n(-c3ccccc3)c2=O)cc1 (stereo unspecified) | 6.7 | -8.9 | -0.3 | 6.0* | 0.2 | 2.3 | -1.0
CC(=O)Nc1ccc(N=Nc2ccc(O)cc2)cc1 | -11.4 | -0.7 | 0.0 | -1.8 | -8.8 | nt | nt
O=C(N/N=C/c1cccc(O)c1)c1cc(-c2ccccc2)nc2ccccc12 | 12.6 | -0.4 | 0.5 | -0.1 | 2.9 | nt | nt
O=C(CSC1=NNC(c2ccccn2)S1)Nc1ccccc1 (stereo unspecified) | 32.3 | -2.7 | 0.2 | 6.5* | 4.6 | -5.6 | 2.5
CN(CC(=O)Nc1ccccc1Br)C(=O)c1cc(S(=O)(=O)N(C)C)ccc1N1CCCC1 | -1.9 | -0.8 | -0.3 | 1.2 | 0.9 | nt | nt
C=CCc1ccccc1OCC(O)CN1CCN(c2ccccc2OC)CC1 (stereo unspecified) | -6.1 | -1.3 | -0.2 | 7.4*! | 1.2 | -0.8 | -0.3
CC[C@]12c3[nH]c4ccc(OC)cc4c3CCN1C(=O)C(CC(=O)NCCCn1ccnc1)C[C@@H]2C(=O)N1CCN(C(=O)c2ccco2)CC1 (stereo partly specified) | 11.4 | -3.0 | -0.5 | 6.9 | -3.5 | nt | nt
O=C(NCc1nc2ccccc2[nH]1)C1=C[C@H](C2CC2)C[C@H](OCCCCO)O1 | 4.8 | -1.9 | -0.2 | 1.9 | -0.3 | nt | nt
Cc1nc2ccccc2n1CC(=O)c1ccc(O)c(O)c1 | 11.9 | 10.6 | -0.4 | 32.6* | -9.9 | 21.4* | 6.6*
Cc1ccc(C(C(=O)NCC2CCCO2)N(C(=O)c2snc(C(N)=O)c2N)c2ccc3c(c2)OCCO3)cc1 (stereo unspecified) | 2.6 | -25.9 | -0.8 | 12.9* | -12.6 | 13.5* | -2.1
CCN(CC)S(=O)(=O)c1ccc(N2CCCC2)c(C(=O)OCC(=O)Nc2cc(C)on2)c1 | 1.0 | -3.5 | -0.8 | -5.1 | -6.3 | nt | nt
COc1ccc(OC)c(/C=N/NC(=O)c2cccc3ccccc23)c1 | -7.0 | -0.5 | 0.1 | 6.9* | 3.2 | -2.7 | 0.1
OCC[C@@H]1C[C@@H](O)[C@H](O)[C@@]2(Cc3ccccc3CO2)O1 | 5.2 | 1.2 | -0.3 | 8.9* | -1.9 | -2.5 | -0.7
C[n+]1c(-c2ccccc2)cc2c(=Cc3ccccc3)c3ccccc3n21 | -15.2 | 0.6 | -0.1 | 12.7* | 8.1 | -5.8 | 1.8
COc1ccccc1C(=O)NCCC(=O)NCc1ccncc1 | -4.6 | 0.3 | -0.1 | 1.1 | 6.9 | nt | nt
CC1(C(=O)O)CCN1C(=O)c1ccccc1F (stereo unspecified) | 7.9 | nt | 0.1 | -1.7 | nt | nt | nt
N#CC1=C(N)Oc2nc[nH]c(=O)c2C1c1cccs1 (stereo unspecified) | -1.8 | nt | -0.3 | 2.7 | nt | nt | nt
CCc1ccc(C(=O)COC(=O)C2CCN(c3ccc(C(F)(F)F)cn3)CC2)cc1 | -16.1 | 1.3 | -0.3 | 1.8 | -7.4 | nt | nt

Screens (PubChem BioAssay)
